Test results reported in article PMC10401000 (Proceedings of the National Academy of Sciences of the …, 2023).

How the values were obtained:
β2AR = conditions: cited from earlier work
HASM cells = experiment: Magnetic twisting cytometry, HASM cell stiffness; type: cell-based, human; conditions: 10 μM ISO
Method in brief: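 Magnetic twisting cytometry: integrin-anchored beads on serum-deprived, post-confluent HASM cells from nonasthma donors, plated at 30,000 cells/cm² on collagen I and kept serum-free for 24 h. Cells were pretreated ± 1 μM test compound for 30 min. […] Stiffness was normalized to each cell's baseline; linear mixed-effect model on log data; 463 to 473 cells.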

| Compound | allosteric modulator activity at the β2AR (β2AR) | time to peak relaxation (HASM cells) [min] |
| --- | --- | --- |
| Nc1nc(Nc2ccccc2)nc2ccc(Br)cc12 [AS408] | NAM for both ISO-mediated cAMP production and β-arrestin recruitment |  |
| CC(C)NCC(O)c1ccc(O)c(O)c1 (centres unmarked) [ISO, isoproterenol] |  | 4 to 5 |
